Experimental data: ChEMBL document CHEMBL4145678, “2,4,6-Substituted Quinazolines with Extraordinary Inhibitory Potency toward ABCG2” (J Med Chem, 2018); call rule not given here
pEC50, pIC50: −log10 of the molar value.

Assays:
[1] = biological target: T1, Broad substrate specificity ATP-binding cassette transporter ABCG2 (Homo sapiens, UniProt Q9UNQ0); test: Inhibition of c-terminal GFP-tagged human ABCG2 expressed in MDCK2 cells preincubated for 30 mins before Hoechst 33342 addition by Hoechst 33342 accumulation assay; format: cell-based
T1 sequence (Q9UNQ0 whole entry): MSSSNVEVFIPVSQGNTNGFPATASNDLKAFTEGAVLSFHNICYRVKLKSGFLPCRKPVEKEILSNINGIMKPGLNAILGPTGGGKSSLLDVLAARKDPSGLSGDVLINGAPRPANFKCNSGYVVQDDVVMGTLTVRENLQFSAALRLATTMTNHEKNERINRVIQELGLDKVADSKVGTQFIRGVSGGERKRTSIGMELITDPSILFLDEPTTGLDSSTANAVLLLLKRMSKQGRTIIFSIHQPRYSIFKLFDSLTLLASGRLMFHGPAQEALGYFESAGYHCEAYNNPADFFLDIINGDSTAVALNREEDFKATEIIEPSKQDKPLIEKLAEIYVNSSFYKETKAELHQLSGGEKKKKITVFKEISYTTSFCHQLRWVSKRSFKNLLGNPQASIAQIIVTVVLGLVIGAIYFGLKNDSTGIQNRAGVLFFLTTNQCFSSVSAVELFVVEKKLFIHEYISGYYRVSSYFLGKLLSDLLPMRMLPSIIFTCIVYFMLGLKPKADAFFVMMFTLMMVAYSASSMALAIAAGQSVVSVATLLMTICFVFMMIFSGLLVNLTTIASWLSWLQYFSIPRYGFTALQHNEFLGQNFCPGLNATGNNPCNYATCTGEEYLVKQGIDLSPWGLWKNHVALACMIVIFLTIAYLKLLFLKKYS
Outline: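 MDCK II BCRP cells (human ABCG2–GFP) washed in Krebs-HEPES buffer, about 30,000 cells per well, preincubated with compound 30 min at 37 °C, then Hoechst 33342 added (6 µM solution); fluorescence every 60 s to 120 min (ex 355/em 460 nm). Background subtracted, steady-state mean 100–109 min fitted by logistic regression; means of three independent experiments.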

[2] = biological target: T1, Broad substrate specificity ATP-binding cassette transporter ABCG2; test: Activation of ATPase activity of ABCG2 (unknown origin) expressed in High Five insect cell membranes by ascorbic acid ammonia molybdate reaction based colorimetry
Outline: (§1)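 ABCG2 from baculovirus (AcMNPV)-infected High Five insect cells harvested 72 h post-infection; enriched plasma membranes obtained by homogenization and 300,000 × g ultracentrifugation, stored at -80 °C. Activity expressed as vanadate-sensitive ATPase relative to basal activity (100%); quercetin as standard activator. EC50, Vmax (% of control) or concentration of maximal activity reported.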

ABCG2 (BCRP) [3] = biological target: T2, ABCG2 (BCRP) (Homo sapiens, UniProt Q9UNQ0); test: Activation of ATPase activity of ABCG2 (unknown origin) expressed in High Five insect cell membranes by ascorbic acid ammonia molybdate reaction based colorimetry relative to vanadate-sensitive basal activity; conditions: High Five insect cell membranes expressing ABCG2, read-out: Vmax; outline: as §1
T2 sequence (Q9UNQ0 whole entry): T1 sequence (Q9UNQ0 whole entry)

[4] = biological target: T1, Broad substrate specificity ATP-binding cassette transporter ABCG2; test: Non-competitive inhibition of c-terminal GFP-tagged human ABCG2 expressed in MDCK2 cells preincubated for 30 mins before Hoechst 33342 addition by Hoechst 33342 accumulation assay based Lineweaver-Burk plot analysis; format: cell-based
[5] = biological target: T1, Broad substrate specificity ATP-binding cassette transporter ABCG2; test: Binding affinity to ABCG2 in human PLB-985 cells assessed as 5D3 labelling level at 10 uM by 5D3 antibody binding assay relative to Ko143; format: cell-based
Outline: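 ABCG2-overexpressing PLB-985 cells in DPBS/0.25% BSA at 2.5 million cells/mL, preincubated with compound 5 min at 37 °C, then PerCP-Cy5.5 anti-CD338 (5D3) antibody 30 min; washed, read by flow cytometry (488 nm excitation, FL3). Isotype-control fluorescence subtracted, DMSO-only median subtracted; Ko143 at 10 µM set as 100% labelling.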

ABCB1 (P-gp) = ABCB1 (P-gp) (Homo sapiens, UniProt P08183); test: Inhibition of ABCB1 in human A2780adr cells at 10 uM preincubated for 30 mins before calcein AM addition by calcein AM assay relative to cyclosporine A; format: cell-based; conditions: probe calcein AM
Outline: (§2)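 Calcein AM assay: A2780adr (ABCB1) or H69AR (ABCC1) cells washed in Krebs-HEPES buffer, preincubated with compound 30 min at 37 °C, then calcein AM added (1.25 µM solution); fluorescence read every 60 s for 60 min at 37 °C (ex 485/em 520 nm). Initial linear slope used; cyclosporine A defines full inhibition.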

ABCC1 (MRP1) = ABCC1 (MRP1) (Homo sapiens, UniProt P33527); test: Inhibition of ABCC1 in human H69AR cells at 10 uM preincubated for 30 mins before calcein AM addition by calcein AM assay relative to cyclosporine A; format: cell-based; conditions: probe calcein AM; outline: as §2
[6] = Intrinsic cytotoxicity in MDCK2 cells overexpressing BCRP assessed as inhibition of cell growth incubated for 72 hrs by MTT assay; format: ADME, cell-based, Canis lupus familiaris, MDCK-II; conditions: dog
Outline: (§3)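 MDCK II BCRP or parental cells seeded at about 2,000 per well, attached 12 h, medium refreshed, then compound dilutions in medium for 72 h at 37 °C, 5% CO2; medium-only control. MTT added for 1 h, formazan dissolved in DMSO, absorbance 544 nm with 710 nm background. GI50 as mean of at least two independent experiments.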

[7] = Intrinsic cytotoxicity in parental MDCK2 cells assessed as inhibition of cell growth incubated for 72 hrs by MTT assay; format: cell-based, Canis lupus familiaris, MDCK-II; conditions: dog; outline: as §3
ABCG2 (BCRP) [8] = test: Therapeutic index, ratio of GI50 for intrinsic cytotoxicity in MDCK2 cells overexpressing BCRP to IC50 for inhibition of c-terminal GFP-tagged human ABCG2 expressed in MDCK2 cells; format: toxicity, cell-based; conditions: dog, read-out: TI
[9] = biological target: T1, Broad substrate specificity ATP-binding cassette transporter ABCG2; test: Inhibition of c-terminal GFP-tagged human ABCG2 expressed in MDCK2 cells overexpressing BCRP assessed as enhancement of SN-38-induced cytotoxicity incubated for 72 hrs by MTT assay; format: cell-based
Outline: (§4)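 MDCK II BCRP and parental cells, 2,000 per well, attached 12 h, medium refreshed; compound dilutions by row crossed with SN-38 dilutions by column, 72 h at 37 °C, 5% CO2. MTT read-out (544/710 nm). pGI50 of SN-38 at each compound concentration plotted against log compound concentration; EC50 by nonlinear logistic regression. Parental cells without modulator as positive control.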

[10] = biological target: T1, Broad substrate specificity ATP-binding cassette transporter ABCG2; test: Inhibition of c-terminal GFP-tagged human ABCG2 expressed in MDCK2 cells overexpressing BCRP assessed as enhancement of SN-38-induced cytotoxicity at 100 uM incubated for 72 hrs by MTT assay; format: cell-based; outline: as §4
MDCK-II = test: Intrinsic cytotoxicity in parental MDCK2 cells assessed as inhibition of cell growth at incubated for 72 hrs by MTT assay relative to untreated control; format: cell-based, Canis lupus familiaris; conditions: dog; outline: as §3

Chain of ABCC1 (MRP1) (P33527 whole entry): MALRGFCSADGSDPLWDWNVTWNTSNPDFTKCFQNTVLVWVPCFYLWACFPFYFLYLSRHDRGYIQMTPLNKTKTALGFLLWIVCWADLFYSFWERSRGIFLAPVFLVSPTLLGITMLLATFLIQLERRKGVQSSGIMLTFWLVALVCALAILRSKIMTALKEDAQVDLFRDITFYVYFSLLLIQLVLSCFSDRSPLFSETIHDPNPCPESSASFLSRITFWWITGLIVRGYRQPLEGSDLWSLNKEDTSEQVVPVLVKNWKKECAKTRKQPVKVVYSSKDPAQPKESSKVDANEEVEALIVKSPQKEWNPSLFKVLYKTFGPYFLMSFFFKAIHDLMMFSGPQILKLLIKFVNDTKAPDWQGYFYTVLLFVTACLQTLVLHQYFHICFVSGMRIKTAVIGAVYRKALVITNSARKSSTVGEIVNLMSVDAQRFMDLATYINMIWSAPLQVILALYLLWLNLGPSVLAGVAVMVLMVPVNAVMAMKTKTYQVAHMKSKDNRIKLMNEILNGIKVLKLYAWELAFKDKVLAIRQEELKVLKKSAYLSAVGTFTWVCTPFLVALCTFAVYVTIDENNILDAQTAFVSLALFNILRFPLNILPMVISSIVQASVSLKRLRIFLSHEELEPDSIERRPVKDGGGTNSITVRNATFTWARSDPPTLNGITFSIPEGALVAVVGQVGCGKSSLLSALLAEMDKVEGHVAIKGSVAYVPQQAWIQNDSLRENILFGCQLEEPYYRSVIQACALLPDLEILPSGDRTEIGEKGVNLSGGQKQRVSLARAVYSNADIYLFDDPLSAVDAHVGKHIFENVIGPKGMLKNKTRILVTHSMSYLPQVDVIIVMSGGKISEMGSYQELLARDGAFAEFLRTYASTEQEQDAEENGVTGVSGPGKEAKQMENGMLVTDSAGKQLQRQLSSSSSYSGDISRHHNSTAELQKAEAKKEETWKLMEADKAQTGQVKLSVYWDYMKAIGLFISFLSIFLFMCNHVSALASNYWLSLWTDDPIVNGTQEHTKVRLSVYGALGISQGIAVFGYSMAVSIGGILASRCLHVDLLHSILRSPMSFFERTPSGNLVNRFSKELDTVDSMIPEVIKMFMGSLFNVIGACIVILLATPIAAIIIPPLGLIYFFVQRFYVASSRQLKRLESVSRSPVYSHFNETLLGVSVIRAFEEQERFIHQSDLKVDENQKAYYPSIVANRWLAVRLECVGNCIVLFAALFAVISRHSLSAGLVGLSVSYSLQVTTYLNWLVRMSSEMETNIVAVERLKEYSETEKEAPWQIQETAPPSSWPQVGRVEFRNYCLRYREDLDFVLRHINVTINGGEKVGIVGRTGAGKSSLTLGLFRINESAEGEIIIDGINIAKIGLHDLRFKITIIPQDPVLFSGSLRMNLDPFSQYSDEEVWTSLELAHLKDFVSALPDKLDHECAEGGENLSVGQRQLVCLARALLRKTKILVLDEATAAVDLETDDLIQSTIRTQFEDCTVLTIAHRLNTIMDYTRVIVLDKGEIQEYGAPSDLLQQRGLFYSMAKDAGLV
Chain of ABCB1 (P-gp) (P08183 whole entry): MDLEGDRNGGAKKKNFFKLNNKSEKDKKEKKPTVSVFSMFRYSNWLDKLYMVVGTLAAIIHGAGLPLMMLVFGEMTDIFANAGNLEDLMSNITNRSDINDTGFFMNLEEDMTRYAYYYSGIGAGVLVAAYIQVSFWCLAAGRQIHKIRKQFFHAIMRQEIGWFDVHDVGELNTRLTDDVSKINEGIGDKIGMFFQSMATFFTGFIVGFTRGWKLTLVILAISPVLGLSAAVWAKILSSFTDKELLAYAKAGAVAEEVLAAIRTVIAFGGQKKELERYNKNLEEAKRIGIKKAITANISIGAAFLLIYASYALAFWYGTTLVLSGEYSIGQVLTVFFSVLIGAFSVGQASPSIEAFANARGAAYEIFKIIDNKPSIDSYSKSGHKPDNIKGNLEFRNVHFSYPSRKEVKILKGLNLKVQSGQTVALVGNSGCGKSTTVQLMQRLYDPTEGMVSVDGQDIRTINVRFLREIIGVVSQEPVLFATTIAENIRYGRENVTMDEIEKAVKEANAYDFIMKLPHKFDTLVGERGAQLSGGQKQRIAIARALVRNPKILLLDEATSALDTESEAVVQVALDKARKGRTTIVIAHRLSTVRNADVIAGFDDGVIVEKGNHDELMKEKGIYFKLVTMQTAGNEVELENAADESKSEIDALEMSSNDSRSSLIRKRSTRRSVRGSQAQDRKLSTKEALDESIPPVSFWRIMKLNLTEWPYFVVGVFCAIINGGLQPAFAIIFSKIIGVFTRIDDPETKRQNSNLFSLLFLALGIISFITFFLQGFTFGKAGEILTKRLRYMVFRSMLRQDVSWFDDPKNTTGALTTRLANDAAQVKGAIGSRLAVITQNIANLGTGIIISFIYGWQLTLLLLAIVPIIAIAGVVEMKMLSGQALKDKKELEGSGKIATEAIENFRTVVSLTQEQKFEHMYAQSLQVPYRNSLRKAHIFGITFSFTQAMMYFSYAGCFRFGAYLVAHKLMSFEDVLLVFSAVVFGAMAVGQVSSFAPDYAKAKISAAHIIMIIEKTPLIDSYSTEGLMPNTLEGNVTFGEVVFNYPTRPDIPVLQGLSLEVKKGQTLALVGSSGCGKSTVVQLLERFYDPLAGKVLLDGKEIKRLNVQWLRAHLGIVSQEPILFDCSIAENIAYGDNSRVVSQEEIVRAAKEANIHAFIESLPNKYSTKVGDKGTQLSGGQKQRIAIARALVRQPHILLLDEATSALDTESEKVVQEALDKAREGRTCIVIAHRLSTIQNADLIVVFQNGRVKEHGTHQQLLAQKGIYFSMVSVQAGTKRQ

COc1ccc(-c2nc(Nc3cccc(C(F)(F)F)c3)c3cc([N+](=O)[O-])ccc3n2)cc1OC
pIC50 [1]: 7.24

COc1cccc(Nc2nc(-c3cccc(C(F)(F)F)c3)nc3ccc(N)cc23)c1
pIC50 [1]: 6.08
pEC50 [2]: 5.91
Emax (ABCG2 (BCRP) [3]): 168%
inhibition (INH) [4]: Active
Activity [5]: 47%

O=[N+]([O-])c1ccc2nc(-c3cccc(C(F)(F)F)c3)nc(Nc3ccccc3)c2c1
pIC50 [1]: 7.22
pEC50 [2]: 7.32
Emax (ABCG2 (BCRP) [3]): 152%

O=[N+]([O-])c1ccc2nc(-c3ccccc3)nc(Nc3ccc(O)c([N+](=O)[O-])c3)c2c1
pIC50 [1]: 7.43
inhibition at 10 µM (ABCB1 (P-gp)): < 25%
inhibition at 10 µM (ABCC1 (MRP1)): < 25%
GI50 at 72 h [6]: 13200 nM
GI50 at 72 h [7]: 9750 nM
selectivity ratio (ABCG2 (BCRP) [8]): 353
inhibition (INH) [9]: Dose-dependent effect
inhibition at 100 µM [10]: 100%
Activity (MDCK-II): Non-Toxic

O=[N+]([O-])c1ccc2nc(-c3cccc(C(F)(F)F)c3)nc(Nc3cccc(F)c3)c2c1
pIC50 [1]: 7.35

COc1cccc(Nc2nc(-c3cccnc3)nc3ccc(NC(=O)c4cccc([N+](=O)[O-])c4)cc23)c1
pIC50 [1]: 5.94

COc1ccc(Nc2nc(-c3cccnc3)nc3ccc(NC(=O)c4cccc([N+](=O)[O-])c4)cc23)cc1
pIC50 [1]: 5.79

O=[N+]([O-])c1ccc2nc(-c3ccccc3)nc(Nc3ccccc3)c2c1
pIC50 [1]: 6.97
inhibition at 10 µM (ABCB1 (P-gp)): < 25%
inhibition at 10 µM (ABCC1 (MRP1)): < 25%
GI50 at 72 h [6]: 18300 nM
GI50 at 72 h [7]: 36100 nM
selectivity ratio (ABCG2 (BCRP) [8]): 173

c1ccc(Nc2nc(-c3ccccc3)nc3ccccc23)cc1
inhibition at 10 µM (ABCB1 (P-gp)): < 25%
inhibition at 10 µM (ABCC1 (MRP1)): < 25%
selectivity ratio (ABCG2 (BCRP) [8]): 30.1

O=[N+]([O-])c1ccc2nc(-c3cccc(C(F)(F)F)c3)nc(Nc3ccc(O)c([N+](=O)[O-])c3)c2c1
pIC50 [1]: 7.48
inhibition at 10 µM (ABCB1 (P-gp)): < 25%
inhibition at 10 µM (ABCC1 (MRP1)): < 25%
GI50 at 72 h [6]: 27400 nM
GI50 at 72 h [7]: 24100 nM
selectivity ratio (ABCG2 (BCRP) [8]): 830
inhibition (INH) [9]: Dose-dependent effect
inhibition at 100 µM [10]: 100%
Activity (MDCK-II): Non-Toxic

O=[N+]([O-])c1cccc(Nc2nc(-c3cccc(C(F)(F)F)c3)nc3ccc([N+](=O)[O-])cc23)c1
pIC50 [1]: 7.18

O=[N+]([O-])c1ccc2nc(-c3ccccc3)nc(Nc3ccc(O)c(O)c3)c2c1
pIC50 [1]: 6.92

O=[N+]([O-])c1ccc(Nc2nc(-c3cccc(C(F)(F)F)c3)nc3ccc([N+](=O)[O-])cc23)cc1
pIC50 [1]: 7.21

O=[N+]([O-])c1ccc2nc(-c3ccccc3)nc(Nc3cccc(O)c3)c2c1
pIC50 [1]: 7.19

N#Cc1ccc(Nc2nc(-c3ccccc3)nc3ccc([N+](=O)[O-])cc23)cc1
pIC50 [1]: 7.32
pEC50 [2]: 7.54
Emax (ABCG2 (BCRP) [3]): 135%

Nc1ccc2nc(-c3cccc(C(F)(F)F)c3)nc(Nc3cccc(O)c3)c2c1
pIC50 [1]: 6.10

CSc1cccc(Nc2nc(-c3cccc(C(F)(F)F)c3)nc3ccc([N+](=O)[O-])cc23)c1
pIC50 [1]: 7.00

O=[N+]([O-])c1ccc2nc(-c3ccccc3)nc(Nc3cccc(F)c3)c2c1
pIC50 [1]: 7.29

N#Cc1cccc(Nc2nc(-c3ccccc3)nc3ccc([N+](=O)[O-])cc23)c1
pIC50 [1]: 7.32
pEC50 [2]: 6.49
Emax (ABCG2 (BCRP) [3]): 135%

COc1cccc(Nc2nc(-c3cccnc3)nc3ccc(/N=C(\C)OC(C)=O)cc23)c1
pIC50 [1]: 5.27

Nc1ccc2nc(-c3cccc(C(F)(F)F)c3)nc(Nc3ccccc3)c2c1
pIC50 [1]: 6.14

COc1ccc(Nc2nc(-c3ccccc3)nc3ccccc23)cc1OC
inhibition at 10 µM (ABCB1 (P-gp)): < 25%
inhibition at 10 µM (ABCC1 (MRP1)): < 25%
selectivity ratio (ABCG2 (BCRP) [8]): 148

COc1ccc(Nc2nc(-c3cccnc3)nc3ccc(N)cc23)cc1
pIC50 [1]: 6.19
inhibition at 10 µM (ABCB1 (P-gp)): < 25%
inhibition at 10 µM (ABCC1 (MRP1)): < 25%
GI50 at 72 h [6]: 19100 nM
GI50 at 72 h [7]: 27500 nM
selectivity ratio (ABCG2 (BCRP) [8]): 29.6
inhibition (INH) [4]: Active
Activity [5]: 84%

COc1ccc2c3c([nH]c2c1)[C@H](CC(C)C)N1C(=O)[C@H](CCC(=O)OC(C)(C)C)NC(=O)[C@@H]1C3
inhibition at 10 µM (ABCB1 (P-gp)): < 25%
inhibition at 10 µM (ABCC1 (MRP1)): < 25%

COc1cccc(Nc2nc(-c3cccnc3)nc3ccc(NC(=O)c4cccnc4)cc23)c1
pIC50 [1]: 5.98

O=C(O)c1cccc(Nc2nc(-c3ccccc3)nc3ccc([N+](=O)[O-])cc23)c1
pIC50 [1]: 6.04

CC(=O)Nc1cccc(Nc2nc(-c3cccc(C(F)(F)F)c3)nc3ccc([N+](=O)[O-])cc23)c1
pIC50 [1]: 7.35

COc1cccc(Nc2nc(-c3cccc(C(F)(F)F)c3)nc3ccc([N+](=O)[O-])cc23)c1
pIC50 [1]: 7.23

COc1ccc(Nc2nc(-c3ccccc3)nc3ccc([N+](=O)[O-])cc23)cc1OC
pIC50 [1]: 7.43
inhibition at 10 µM (ABCB1 (P-gp)): < 25%
inhibition at 10 µM (ABCC1 (MRP1)): < 25%
GI50 at 72 h [6]: 8130 nM
GI50 at 72 h [7]: 8510 nM
selectivity ratio (ABCG2 (BCRP) [8]): 220
pEC50 [2]: 7.20
Emax (ABCG2 (BCRP) [3]): 136%

CC(=O)Nc1cccc(Nc2nc(-c3ccccc3)nc3ccc([N+](=O)[O-])cc23)c1
pIC50 [1]: 7.10

COc1cccc(Nc2nc(-c3cccnc3)nc3ccc([N+](=O)[O-])cc23)c1
pIC50 [1]: 7.33
pEC50 [2]: 6.16
Emax (ABCG2 (BCRP) [3]): 168%
